# Data taken from ChEMBL document CHEMBL1143895, “Core-modified porphyrins. Part 6: Effects of lipophilicity and core structures on physicochemical and biological properties in vitro” (Bioorg Med Chem, 2008).
# Columns and labels:
# R3230AC [1] = assay: Cytotoxicity in rat R3230AC cells irradiated with 10.8J/cm^2 of water filtered halogen light after 24 hrs by MTT assay; assay type: functional, cell-based; conditions: light or radiation study
# In short: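 R3230AC rodent mammary adenocarcinoma cells in α-MEM with 10% bovine growth serum, seeded 1.0–1.5×10^4 cells/well and grown 24 h at 37 °C, 5% CO2. Porphyrin in complete medium for 24 h, rinsed with saline, then irradiated 1 h in clear serum-free medium with water-filtered halogen light (400–850 nm, 3 mW/cm², 10.8 J/cm²). Given complete medium, 24 h dark, then MTT vs light-only controls. IC50 from Hill fit; ≥3 experiments in duplicate.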
# [2] = Lipophilicity, log D at pH 7.4; assay type: physicochemical; conditions: buffer
# In short: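 Shake-flask method: porphyrin dissolved in equal volumes of n-octanol and pH 7.4 phosphate buffer, sonicated 30 min, left to settle 4 h. Each phase measured by UV-vis absorbance and reported as log D7.4.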
# [3] = Singlet oxygen generation assessed as DPBF oxidation at 1 uM; assay type: functional
# In short: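 DPBF consumption by singlet oxygen from the irradiated porphyrin, with stirring under 3 mW/cm² light. UV absorbance of DPBF read every 2 min up to 10 min, expressed as percent DPBF oxidized.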
# R3230AC [4] = assay: Cytotoxicity in rat R3230AC cells under dark condition upto 10 uM after 24 hrs by MTT assay; assay type: functional, cell-based
# In short: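 Dark toxicity in R3230AC cells, seeded 1.0–1.5×10^4 cells/well and grown 24 h at 37 °C, 5% CO2. Porphyrin up to 10 μM in complete medium for 24 h, rinsed with saline. Cells held 1 h in the dark in clear serum-free medium, then 24 h in complete medium before MTT, read as percent of untreated dark controls.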
# R3230AC [5] = assay: Drug uptake in rat R3230AC assessed as intracellular accumulation per cell at 10 uM after 24 hrs; assay type: ADME, cell-based
# In short: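 R3230AC cells seeded 2.0–3.0×10^4/well and grown 24 h. Porphyrin from a 2 mM DMSO stock, diluted in complete medium to 10 μM final, 24 h at 37 °C. Monolayer rinsed twice with 0.9% NaCl and lysed in DMSO. Porphyrin fluorescence read and converted through a DMSO standard curve to fmol/cell. Mean with SEM.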
SMILES,IC50 (R3230AC [1]),logD [2],Activity [3],Activity (R3230AC [4]),Drug uptake (R3230AC [5])
CC(C)(C)c1ccc(-c2c3nc(c(-c4ccc(OCC(=O)O)cc4)c4ccc(s4)c(-c4ccccc4)c4nc(c(-c5ccccc5)c5ccc2s5)C=C4)C=C3)cc1,590 nM,> 2,75%,Not toxic,0.46 fmol
O=S(=O)([O-])c1ccc(-c2c3nc(c(-c4ccc(F)cc4)c4ccc(s4)c(-c4ccc(F)cc4)c4nc(c(-c5ccc(F)cc5)c5ccc2s5)C=C4)C=C3)cc1.[Na+],770 nM,0.8,64%,Not toxic,0.3 fmol
O[C@@H]1c2nc(c(-c3ccccc3)c3ccc(s3)c(-c3ccccc3)c3nc(c(-c4ccccc4)c4ccc(s4)c2-c2ccccc2)C=C3)[C@@H]1O,180 nM,> 2,78%,Not toxic,4.5 fmol
O=C(O)COc1ccc(-c2c3nc(c(-c4ccc(F)cc4)c4ccc(s4)c(-c4ccc(F)cc4)c4nc(c(-c5ccc(F)cc5)c5ccc2s5)C=C4)C=C3)cc1,380 nM,1.8,75%,Not toxic,0.33 fmol
O=C(O)COc1ccc(-c2c3nc(c(-c4ccccc4)c4ccc(s4)c(-c4ccccc4)c4nc(c(-c5ccc(OCC(=O)O)cc5)c5ccc2s5)C=C4)C=C3)cc1,130 nM,0.1,68%,Not toxic,0.59 fmol
O=C(O)COc1ccc(-c2c3nc(c(-c4ccccc4)c4ccc(s4)c(-c4ccccc4)c4nc(c(-c5ccc(OCC(=O)O)cc5)c5ccc2s5)[C@H](O)[C@@H]4O)C=C3)cc1,2570 nM,-0.5,62%,Not toxic,0.11 fmol
O=C(O)COc1ccc(-c2c3nc(c(-c4ccccc4)c4ccc(s4)c(-c4ccccc4)c4nc(c(-c5ccccc5)c5ccc2s5)C=C4)C=C3)cc1,260 nM,1.6,78%,Not toxic,0.31 fmol
O=C(O)COc1c(OCC(=O)O)c2cc3nc(c(-c4ccccc4)c4ccc([nH]4)c(-c4ccccc4)c4nc(cc1s2)C=C4)C=C3 [THIAPORPHYRIN],2280 nM,0.8,48%,Not toxic,0.16 fmol
